Test results taken from ChEMBL document CHEMBL1122624, “Activity of novel aminocannabinoids in baboons” (J Med Chem, 1984).
Calls of active or inactive are those of the source. The calls are words filed in the database; no cut-off is given here.

Assays:
Format in all cases: functional, organism-based
Cercopithecidae [1] = assay: Psychotropic effects in Baboons at a dose 0.1 mg/kg; ++ = stupor, ataxia, suppression of motor activity, full ptosis, typical crouched posture (thinker position) kept for up to 3 h; set-up: dose 0.1 mg/kg
In short: (§1)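 Male or female baboons were given a single injection, with two animals per dose level. The same animals received the solvent alone 1 week later. Behaviour was scored by observation, including yawning, body scratching, motor activity, ptosis, posture and responsiveness.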

Cercopithecidae [2] = assay: Psychotropic effects in Baboons at a dose 0.05 mg/kg; + = drowsiness, decreased motor activity, occasional partial ptosis, occasional head drop; set-up: dose 0.05 mg/kg; in short: as §1
Cercopithecidae [3] = assay: Induction of yawning and scratching was determined in Baboons at a dose 0.5 mg/kg; absent; set-up: dose 0.5 mg/kg; in short: as §1
Cercopithecidae [4] = assay: Induction of yawning and scratching was determined in Baboons at a dose 0.1 mg/kg; absent; set-up: dose 0.1 mg/kg; in short: as §1
Cercopithecidae [5] = assay: Induction of yawning and scratching was determined in Baboons at a dose 0.05 mg/kg; absent; set-up: dose 0.05 mg/kg; in short: as §1
Cercopithecidae [6] = assay: Psychotropic effects in baboons at a dose 0.5 mg/kg; +++ = severe stupor and ataxia, full ptosis, immobility, crouched posture lasting for more than 3 h, and absence of reaction to external stimuli; set-up: dose 0.5 mg/kg; in short: as §1
Cercopithecidae [7] = assay: Induction of yawning and scratching was determined in Baboons at a dose 1.0 mg/kg; absent; set-up: dose 1 mg/kg; in short: as §1
Cercopithecidae [8] = assay: Psychotropic effects in Baboons at a dose 0.5 mg/kg; ++ = stupor, ataxia, suppression of motor activity, full ptosis, typical crouched posture (thinker position) kept for up to 3 h; set-up: dose 0.5 mg/kg; in short: as §1
Cercopithecidae [9] = assay: Psychotropic effects in Baboons at a dose 0.1 mg/kg; +/- = tranquility; set-up: dose 0.1 mg/kg; in short: as §1
Cercopithecidae [10] = assay: Psychotropic effects in Baboons at a dose 1.0 mg/kg; +++ = severe stupor and ataxia, full ptosis, immobility, crouched posture lasting for more than 3 h, and absence of reaction to external stimuli; set-up: dose 1 mg/kg; in short: as §1
Cercopithecidae [11] = assay: Psychotropic effects in Baboons at a dose 1.0 mg/kg; - = no change; set-up: dose 1 mg/kg; in short: as §1
Cercopithecidae [12] = assay: Psychotropic effects in Baboons at a dose 2.0 mg/kg; + = drowsiness, decreased motor activity, occasional partial ptosis, occasional head drop; set-up: dose 2 mg/kg; in short: as §1
Cercopithecidae [13] = assay: Induction of yawning and scratching was determined in Baboons at a dose 2.0 mg/kg; absent; set-up: dose 2 mg/kg; in short: as §1
Cercopithecidae [14] = assay: Psychotropic effects in Baboons at a dose 2.0 mg/kg; - = no change; set-up: dose 2 mg/kg; in short: as §1
Cercopithecidae [15] = assay: Induction of yawning and scratching was determined in Baboons at a dose 5.0 mg/kg; present; set-up: dose 5 mg/kg; in short: as §1
Cercopithecidae [16] = assay: Psychotropic effects in baboons at a dose 10.0 mg/kg; +/- = tranquility; set-up: dose 10 mg/kg; in short: as §1
Cercopithecidae [17] = assay: Psychotropic effects in Baboons at a dose 5.0 mg/kg; - = no change; set-up: dose 5 mg/kg; in short: as §1
Cercopithecidae [18] = assay: Induction of yawning and scratching was determined in Baboons at a dose 10.0 mg/kg; present; set-up: dose 10 mg/kg; in short: as §1
Cercopithecidae [19] = assay: Induction of yawning and scratching was determined in Baboons at a dose 2.0 mg/kg; present; set-up: dose 2 mg/kg; in short: as §1
Cercopithecidae [20] = assay: Psychotropic effects in Baboons at a dose 10.0 mg/kg; - = no change; set-up: dose 10 mg/kg; in short: as §1
Cercopithecidae [21] = assay: Induction of yawning and scratching was determined in Baboons at a dose 4.0 mg/kg; absent; set-up: dose 4 mg/kg; in short: as §1
Cercopithecidae [22] = assay: Psychotropic effects in Baboons at a dose 4.0 mg/kg; - = no change; set-up: dose 4 mg/kg; in short: as §1
Cercopithecidae [23] = assay: Induction of yawning and scratching was determined in Baboons at a dose 5.0 mg/kg; absent; set-up: dose 5 mg/kg; in short: as §1
Cercopithecidae [24] = assay: Psychotropic effects in baboons at a dose 10.0 mg/kg;+/- = tranquility; set-up: dose 10 mg/kg; in short: as §1
Cercopithecidae [25] = assay: Psychotropic effects in Baboons at a dose 5.0 mg/kg; +/- = tranquility; set-up: dose 5 mg/kg; in short: as §1
Cercopithecidae [26] = assay: Induction of yawning and scratching was determined in Baboons at a dose 10.0 mg/kg; absent; set-up: dose 10 mg/kg; in short: as §1

For `CCCCCc1cc(O)c2c(c1)OC(C)(C)[C@@H]1CC=C(C)C[C@@H]21`, the Activity (Cercopithecidae [1]) was “Active”, the Activity (Cercopithecidae [2]) was “Weak activity” and the Activity (Cercopithecidae [3]) was “inactive”. For the same compound, the Activity (Cercopithecidae [4]) was “inactive”, the Activity (Cercopithecidae [5]) was “inactive” and the Activity (Cercopithecidae [6]) was “Active”.
For `CCCCCc1cc(O)c2c(c1)OC(C)(C)[C@@H]1CC[C@@H](C)CC21` (stereo partly drawn), the Activity (Cercopithecidae [3]) was “inactive”, the Activity (Cercopithecidae [7]) was “inactive” and the Activity (Cercopithecidae [8]) was “severe stupor and ataxia, full ptosis, immobility, crouched posture lasting for more than 3 h, and absence of reaction to external stimuli”. For the same compound, the Activity (Cercopithecidae [4]) was “inactive”, the Activity (Cercopithecidae [9]) was “+/-” and the Activity (Cercopithecidae [10]) was “severe stupor and ataxia, full ptosis, immobility, crouched posture lasting for more than 3 h, and absence of reaction to external stimuli”.
With `CCCCCc1cc(O)c2c(c1)OC(C)(C)[C@@H]1CC[C@H](C)CC21` (stereo partly drawn) the Activity (Cercopithecidae [7]) was “inactive”, the Activity (Cercopithecidae [11]) was “inactive” and the Activity (Cercopithecidae [12]) was “drowsiness, decreased motor activity, occasional partial ptosis, occasional head drop”. For the same compound, the Activity (Cercopithecidae [13]) was “inactive”.
With `CCCCCc1cc(O)c2c(c1)OC(C)(C)[C@@H]1CC[C@H](CNC)CC21` (stereo partly drawn) the Activity (Cercopithecidae [14]) was “inactive”, the Activity (Cercopithecidae [15]) was “present” and the Activity (Cercopithecidae [16]) was “+/-”. For the same compound, the Activity (Cercopithecidae [17]) was “inactive”, the Activity (Cercopithecidae [18]) was “present” and the Activity (Cercopithecidae [19]) was “present”.
For `CCCCCc1cc(O)c2c(c1)OC(C)(C)[C@@H]1CC[C@H](CN(C)C)CC21` (stereo partly drawn), the Activity (Cercopithecidae [14]) was “inactive”, the Activity (Cercopithecidae [15]) was “present” and the Activity (Cercopithecidae [20]) was “inactive”. For the same compound, the Activity (Cercopithecidae [17]) was “inactive”, the Activity (Cercopithecidae [18]) was “present” and the Activity (Cercopithecidae [19]) was “present”.
In the case of `CCCCCc1cc(O)c2c(c1)OC(C)(C)[C@@H]1CCC(CN(C)C)CC21` (stereo partly drawn), the Activity (Cercopithecidae [14]) is reported as “inactive”, the Activity (Cercopithecidae [21]) is reported as “inactive” and the Activity (Cercopithecidae [22]) is reported as “inactive”. For the same compound, the Activity (Cercopithecidae [13]) was “inactive”.
In the case of `CCCCCc1cc(O)c2c(c1)OC(C)(C)[C@@H]1CCC(CNC)CC21` (stereo partly drawn), the Activity (Cercopithecidae [23]) is reported as “inactive”, the Activity (Cercopithecidae [14]) is reported as “inactive” and the Activity (Cercopithecidae [24]) is reported as “+/-”. The Activity (Cercopithecidae [25]) was “+/-”, the Activity (Cercopithecidae [26]) was “inactive” and the Activity (Cercopithecidae [13]) was “inactive”.
